Data: PMC8992012 (Bioorganic & medicinal chemistry, 2021)

system: NF-κB; assay: NF-κB activation using THP1-Blue NF-κB cells; format: cell-based, human; details: Homo sapiens, 20 h, read-out: NF-κB SEAP Compound alone % Activation
Summary of the method: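 THP1-Blue NF-κB cells carry a stably integrated NF-κB-inducible SEAP. They were plated at 10^5 cells/well in RPMI with 10% FBS, penicillin, streptomycin and Normocin, then treated for 20 h with 5 μM test compound (0.5% DMSO final), alone or with LPS at 10 ng/mL. Supernatant SEAP was read colorimetrically at 630 nm. Signals were two-point normalized: baseline (vehicle or LPS) 100%, reference hit 200%.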

Row | Structure (SMILES) | activation at 5 µM [%]
1 | CCc1csc(NC(=O)c2ccc(S(=O)(=O)N3CCCCC3)cc2)n1 [Compound 12h, N-(4-ethylthiazol-2-yl)-4-(piperidin-1-ylsulfonyl)benzamide] | 100
2 | Cc1ccccc1-c1csc(NC(=O)c2ccc(S(=O)(=O)N3CCCCC3)cc2)n1 [Compound 12b, 4-(piperidin-1-ylsulfonyl)-N-(4-(o-tolyl)thiazol-2-yl)benzamide] | 100
3 | Cc1ccc(C)c(-c2csc(NC(=O)c3cccc(C(=O)N4CCCCC4)c3)n2)c1 [Compound 45d, N-(4-(2,5-dimethylphenyl)thiazol-2-yl)-3-(piperidine-1-carbonyl)benzamide] | 100

same assay, conditions: compound alone, 5 μM, 20h

Row | Structure (SMILES) | NF-κB activity (in words, SAR text to Table 1)
4 | C#CCN(C(=O)c1ccc(S(=O)(=O)N2CCCCC2)cc1)c1nc(-c2cc(C)ccc2C)cs1 [Compound 34d, N-(4-(2,5-dimethylphenyl)thiazol-2-yl)-4-(piperidin-1-ylsulfonyl)-N-(prop-2-yn-1-yl)benzamide] | inactive
5 | Cc1ccc(C)c(-c2nc(NC(=O)c3ccc(S(=O)(=O)N4CCCCC4)cc3)sc2N2CCCCC2)c1 [Compound 18h, N-(4-(2,5-dimethylphenyl)-5-(piperidin-1-yl)thiazol-2-yl)-4-(piperidin-1-ylsulfonyl)benzamide] | completely inactive
6 | CC(C)(C)c1csc(NC(=O)c2ccc(S(=O)(=O)N3CCCCC3)cc2)n1 [Compound 12k, N-(4-(tert-butyl)thiazol-2-yl)-4-(piperidin-1-ylsulfonyl)benzamide] | None of these molecules had any NF-κB activity
7 | CCCCN(CCCC)S(=O)(=O)c1ccc(C(=O)Nc2nc(-c3cc(C)ccc3C)cs2)cc1 [Compound 54c, 4-(N,N-dibutylsulfamoyl)-N-(4-(2,5-dimethylphenyl)thiazol-2-yl)benzamide] | lost activity
8 | Cc1cccc(C)c1-c1csc(NC(=O)c2ccc(S(=O)(=O)N3CCCCC3)cc2)n1 [Compound 12p, N-(4-(2,6-dimethylphenyl)thiazol-2-yl)-4-(piperidin-1-ylsulfonyl)benzamide] | retained activity
9 | Cc1ccc2c(c1)-c1nc(NC(=O)c3ccc(S(=O)(=O)N4CCCCC4)cc3)sc1C2 [Compound 12r, N-(5-methyl-8H-indeno[1,2-d]thiazol-2-yl)-4-(piperidin-1-ylsulfonyl)benzamide] | weakly active
10 | CCc1csc(NC(=O)c2ccc(S(=O)(=O)N3CCCCC3)cc2)n1 [Compound 12h, N-(4-ethylthiazol-2-yl)-4-(piperidin-1-ylsulfonyl)benzamide] | None of these molecules had any NF-κB activity
11 | Cc1ccc2c(c1)-c1nc(NC(=O)c3ccc(S(=O)(=O)N4CCCCC4)cc3)sc1CC2 [Compound 12s, N-(8-methyl-4,5-dihydronaphtho[1,2-d]thiazol-2-yl)-4-(piperidin-1-ylsulfonyl)benzamide] | weakly active
12 | Cc1ccc(C)c(-c2csc(NC(=O)c3ccc(S(=O)(=O)C4CCCCC4)cc3)n2)c1 [Compound 45b, 4-(cyclohexylsulfonyl)-N-(4-(2,5-dimethylphenyl)thiazol-2-yl)benzamide] | none of these modifications at site E was tolerated
13 | Cc1ccc(C)c(-c2cnc(NC(=O)c3ccc(S(=O)(=O)N4CCCCC4)cc3)s2)c1 [Compound 18e, N-(5-(2,5-dimethylphenyl)thiazol-2-yl)-4-(piperidin-1-ylsulfonyl)benzamide] | none of these molecules that replaced the thiazole functionality was active
14 | Cc1ccccc1-c1csc(NC(=O)c2ccc(S(=O)(=O)N3CCCCC3)cc2)n1 [Compound 12b, 4-(piperidin-1-ylsulfonyl)-N-(4-(o-tolyl)thiazol-2-yl)benzamide] | inactive
15 | Cc1ccc(C)c(-c2cccc(NC(=O)c3ccc(S(=O)(=O)N4CCCCC4)cc3)n2)c1 [Compound 18b, N-(6-(2,5-dimethylphenyl)pyridin-2-yl)-4-(piperidin-1-ylsulfonyl)benzamide] | none of these molecules that replaced the thiazole functionality was active
16 | Cc1ccc(C)c(-c2csc(N(C)C(=O)c3ccc(S(=O)(=O)N4CCCCC4)cc3)n2)c1 [Compound 34c, N-(4-(2,5-dimethylphenyl)thiazol-2-yl)-N-methyl-4-(piperidin-1-ylsulfonyl)benzamide] | inactive
17 | COc1cc(S(=O)(=O)N2CCCCC2)ccc1C(=O)Nc1nc(-c2cc(C)ccc2C)cs1 [Compound 42j, N-(4-(2,5-dimethylphenyl)thiazol-2-yl)-2-methoxy-4-(piperidin-1-ylsulfonyl)benzamide] | significantly dropped
18 | CCCC#Cc1sc(NC(=O)c2ccc(S(=O)(=O)N3CCC(CCC)CC3)cc2)nc1-c1cc(C)ccc1C [Compound 57, N-(4-(2,5-dimethylphenyl)-5-(pent-1-yn-1-yl)thiazol-2-yl)-4-((4-propylpiperidin-1-yl)sulfonyl)benzamide] | significant loss of activity
19 | COc1cc(C(=O)Nc2nc(-c3cc(C)ccc3C)cs2)ccc1S(=O)(=O)N1CCCCC1 [Compound 42g, N-(4-(2,5-dimethylphenyl)thiazol-2-yl)-3-methoxy-4-(piperidin-1-ylsulfonyl)benzamide] | decline in activity
20 | Cc1ccc(C)c(-c2csc(NC(=O)c3cccc(C(=O)N4CCCCC4)c3)n2)c1 [Compound 45d, N-(4-(2,5-dimethylphenyl)thiazol-2-yl)-3-(piperidine-1-carbonyl)benzamide] | none of these modifications at site E was tolerated
21 | CC(C)(C)Cc1csc(NC(=O)c2ccc(S(=O)(=O)N3CCCCC3)cc2)n1 [Compound 12j, N-(4-neopentylthiazol-2-yl)-4-(piperidin-1-ylsulfonyl)benzamide] | None of these molecules had any NF-κB activity
22 | Cc1ccc(C)c(-c2csc(NC(=O)c3ccc(S(=O)(=O)N4CCNCC4)cc3)n2)c1 [Compound 54i, N-(4-(2,5-dimethylphenyl)thiazol-2-yl)-4-(piperazin-1-ylsulfonyl)benzamide] | inactive
23 | CCSc1sc(NC(=O)c2ccc(S(=O)(=O)N3CCCCC3)cc2)nc1-c1cc(C)ccc1C [Compound 18k, N-(4-(2,5-dimethylphenyl)-5-(ethylthio)thiazol-2-yl)-4-(piperidin-1-ylsulfonyl)benzamide] | completely inactive
24 | Cc1ccc(C)c(-c2csc(NC(=O)c3ccc(S(=O)(=O)N4CCCCC4)c(N)c3)n2)c1 [Compound 42k, 3-amino-N-(4-(2,5-dimethylphenyl)thiazol-2-yl)-4-(piperidin-1-ylsulfonyl)benzamide] | decline in activity
25 | CCc1ccc(C)c(-c2csc(NC(=O)c3ccc(S(=O)(=O)N4CCCCC4)cc3)n2)c1 [Compound 12u, N-(4-(5-ethyl-2-methylphenyl)thiazol-2-yl)-4-(piperidin-1-ylsulfonyl)benzamide] | regained the NF-κB activity
26 | Cc1ccc(C)c(-c2csc(NC(=O)c3ccc(S(=O)(=O)N4CCCCC4)c(Br)c3)n2)c1 [Compound 42e, 3-bromo-N-(4-(2,5-dimethylphenyl)thiazol-2-yl)-4-(piperidin-1-ylsulfonyl)benzamide] | retained NF-κB activity
